Marks after values point to notes of the source that are not given here.
Experiments:
[1] = DPPH free radical scavenging activity; conditions: mean ± SE; concentration showing 50% of antioxidant activity
Outline: (§1)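 Procedure taken from a cited method; the paper gives no reagent levels, times or read-out wavelength. Test compounds were a pyridine Schiff base ligand and its Cu(II) and Zn(II) complexes, with butylated hydroxyanisole (BHA) as positive control.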

[2] = ABTS cation radical scavenging activity; conditions: mean ± SE; concentration showing 50% of antioxidant activity
Outline: as §1

[3] = Superoxide anion radical scavenging activity; conditions: mean ± SE; concentration showing 50% of antioxidant activity
Outline: as §1

[4] = target: T1, type-VI B porcine pancreatic α-amylase (Sus scrofa, UniProt P00690); assay: Inhibition of α-amylase; type: biochemical
T1 sequence (P00690 16-511): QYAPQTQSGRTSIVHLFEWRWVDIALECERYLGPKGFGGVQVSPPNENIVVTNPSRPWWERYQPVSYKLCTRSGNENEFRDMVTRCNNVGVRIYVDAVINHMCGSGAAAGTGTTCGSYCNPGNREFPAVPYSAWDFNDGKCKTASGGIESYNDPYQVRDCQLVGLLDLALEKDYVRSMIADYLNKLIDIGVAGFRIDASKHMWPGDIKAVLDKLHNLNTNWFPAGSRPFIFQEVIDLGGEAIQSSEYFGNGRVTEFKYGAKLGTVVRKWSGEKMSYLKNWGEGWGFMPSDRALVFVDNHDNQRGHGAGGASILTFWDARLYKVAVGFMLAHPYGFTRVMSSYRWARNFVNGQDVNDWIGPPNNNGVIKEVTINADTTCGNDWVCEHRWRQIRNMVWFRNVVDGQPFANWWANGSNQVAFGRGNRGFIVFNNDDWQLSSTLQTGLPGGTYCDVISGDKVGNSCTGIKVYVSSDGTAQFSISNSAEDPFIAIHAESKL

COc1cc(C=Nc2ccc([N+](=O)[O-])cn2)ccc1O [HL, 2-methoxy-4-(((5-nitropyridin-2-yl)imino)methyl)phenol]
EC50 Radical scavenging activities DPPH [1]: 3.10 ± 0.47^d mg/mL
EC50 Radical scavenging activities ABTS [2]: 4.65 ± 0.61^d mg/mL
EC50 Radical scavenging activities Superoxide [3]: 5.25 ± 2.35^d mg/mL
IC50 [4]: 11.3 mM

From publication PMC9218157 (Heliyon, 2022)
